Reference: ChEMBL document CHEMBL1125166, “Kinetic and equilibrium binding studies of amsacrine-4-carboxamides: a class of asymmetrical DNA-intercalating agents which bind by threading through the DNA helix” (J Med Chem, 1990)
“And” between values parts separate entries of the source, which are not always exact repeats. Identical values can stand only once.

Legend:
[1] = test system: Nucleic Acid; test: Free drug extinction coefficient in 0.1 SHE buffer at the concentration of 50 uM; 9.4 x 10 e-3 epcilonfor equilibrium binding to calf thymus DNA; settings: Bos taurus
[2] = test system: Nucleic Acid; test: Free drug λmax in 0.1 SHE buffer at the concentration of 50 uM for equilibrium binding to calf thymus DNA
[3] = Fraction of the observed equilibrium absorbance change accounted in the kinetic analysis
Outline: (§1)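 SDS-induced dissociation by stopped flow. Drug–calf thymus DNA complex (400 μM base pairs, 20 μM drug, 0.1 SHE) mixed 1:1 with 20 mM SDS (monomer) at 20 °C. Finals: 200 μM DNA, 10 μM drug, 10 mM SDS; D/P also 0.2. Absorbance followed at the visible maximum. Time constants and % amplitudes obtained from exponential fitting. Fraction = resolved amplitude over equilibrium absorbance change on SDS addition.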

[4] = test system: Nucleic Acid; test: Association constant for binding to poly(dG-dC) DNA in 0.01 SHE buffer, measured by ethidium displacement method for equilibrium binding to calf thymus DNA; format: nucleic-acid assay
[5] = test system: Nucleic Acid; test: Association constant for binding to poly(dA-dT) DNA in 0.01 SHE buffer, measured by ethidium displacement method for equilibrium binding to calf thymus DNA; format: nucleic-acid assay
[6] = test system: Nucleic Acid; test: Percentage of the sum of the amplitudes evaluated in the kinetic experiment; format: nucleic-acid assay; settings: Bos taurus
[7] = test system: Nucleic Acid; test: (§2) Time constant describing the dissociation profile of calf thymus DNA-drug complexes in 0.1 SHE buffer at 20 degree C; format: nucleic-acid assay
Outline: as §1

[8] = test system: Nucleic Acid; test: Time constant describing the association profile of calf thymus DNA-drug complexes in 0.1 SHE buffer at 20 degree C after 1 min; format: nucleic-acid assay
Outline: (§3)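 Stopped-flow association to sonicated calf thymus DNA (~10^6 MW) in 0.1 SHE at 20 °C. Final DNA 200 μM base pairs and final drug 10 μM (ratio 0.05); D/P also varied to 0.10 and 0.20. Absorbance followed at the drug's visible maximum. Traces deconvoluted into exponentials by curve stripping; at least six runs analysed separately and averaged. Amplitudes given as % of summed amplitudes.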

[9] = test system: Nucleic Acid; test: Association constant for binding to poly(dA-dT) DNA in 0.01 SHE buffer, measured by ethidium displacement method; format: nucleic-acid assay
Outline: (§4)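 Ethidium displacement in 0.01 SHE buffer with poly(dA-dT) or poly(dG-dC). Association constants corrected for quenching.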

[10] = test system: Nucleic Acid; test: Time constant describing the association profile of calf thymus DNA-drug complexes in 0.1 SHE buffer at 20 degree C after 3 min; format: nucleic-acid assay
Outline: as §3

[11] = test system: Nucleic Acid; test: Association constant for binding to poly(dG-dC) DNA in 0.01 SHE buffer, measured by ethidium displacement method; format: nucleic-acid assay
Outline: as §4

[12] = test system: Nucleic Acid; test: Time constant describing the dissociation profile of calf thymus DNA-drug complexes in 0.1 SHE buffer at 20 degree C.; format: nucleic-acid assay
Outline: as §1

[13] = test system: Nucleic Acid; test: (§5) Fraction of the observed equilibrium absorbance change accounted in the kinetic analysis.; format: nucleic-acid assay
Outline: as §1

[14] = test system: Nucleic Acid; test: Time constant describing the association profile of calf thymus DNA-drug complexes in 0.1 SHE buffer at 20 degree C after 2 min; format: nucleic-acid assay
Outline: as §3

[15] = test system: Nucleic Acid; test: Percentage of the sum of the amplitudes evaluated in the kinetic experiment.; format: functional; settings: Bos taurus
Outline: as §1

[16] = test system: Nucleic Acid; test: as §5; format: functional; settings: Bos taurus
Outline: as §1

[17] = test system: Nucleic Acid; test: (§6) Fraction of the observed equilibrium absorbance change accounted in the kinetic analysis on rates with DNA-ligand ratio.; format: functional; settings: Bos taurus
[18] = test system: Nucleic Acid; test: as §6; format: nucleic-acid assay; settings: Bos taurus
[19] = test system: Nucleic Acid; test: Percentage of the sum of the amplitudes in the kinetic experiment.; format: nucleic-acid assay; settings: Bos taurus
[20] = test system: Nucleic Acid; test: Fraction of the observed equilibrium absorbance change accounted in the kinetic analysis or binding of compound to a (dG-dC)-DNA; format: nucleic-acid assay; settings: Bos taurus
[21] = test system: Nucleic Acid; test: Percentage of the sum of the amplitudes evaluated in the kinetic experiment for binding of compound to a calf thymus DNA; settings: Bos taurus
[22] = test system: Nucleic Acid; test: Percentage of the sum of the amplitudes evaluated in the kinetic experiment for binding of compound to a CT-DNA; format: nucleic-acid assay; settings: Bos taurus
Outline: as §1

[23] = test system: Nucleic Acid; test: Time constant describing the dissociation profile was studied for binding of compound to a poly(dA-dT) DNA; format: nucleic-acid assay
[24] = test system: Nucleic Acid; test: Time constant describing the dissociation profile was studied for binding of compound to a (dA-dT)DNA; format: nucleic-acid assay
[25] = test system: Nucleic Acid; test: Time constant describing the association profile was studied for binding of compound to a poly(dA-dT) DNA; format: nucleic-acid assay
[26] = test system: Nucleic Acid; test: Time constant describing the association profile was studied for variation on rates with DNA-ligand ratio.; format: nucleic-acid assay
Outline: as §3

[27] = test system: Nucleic Acid; test: Fraction of the observed equilibrium absorbance change accounted in the kinetic analysis or binding of compound to a (dA-dT)-DNA; format: functional; settings: Bos taurus
[28] = test system: Nucleic Acid; test: (§7) Fraction of the observed equilibrium absorbance change accounted in the kinetic analysis off rates with DNA-ligand ratio.; format: functional; settings: Bos taurus
Outline: as §1

[29] = test system: Nucleic Acid; test: Time constant describing the dissociation profile was studied for binding of compound to a poly(dG-dC) DNA; format: nucleic-acid assay
[30] = test system: Nucleic Acid; test: as §7; format: nucleic-acid assay; settings: Bos taurus
Outline: as §1

[31] = test system: Nucleic Acid; test: Time constant describing the association profile was studied for binding of compound to a (dA-dT)DNA; format: nucleic-acid assay
[32] = test system: Nucleic Acid; test: Fraction of the observed equilibrium absorbance change accounted in the kinetic analysis or binding of compound to a CT-DNA; format: functional; settings: Bos taurus
Outline: as §1

[33] = test system: Nucleic Acid; test: Percentage of the sum of the amplitudes evaluated in the kinetic experiment for binding of compound to a (dI-dC)DNA; format: functional; settings: Bos taurus
[34] = test system: Nucleic Acid; test: as §2; format: nucleic-acid assay; remark: listed apart in the source
Outline: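 Stopped-flow absorbance at 20 °C, read at the visible absorption maxima. The complex was 400 μM sonicated calf thymus DNA (nucleotide pairs) with 20 μM drug in 0.1 SHE, mixed with an equal volume of 20 mM SDS (monomer) in the same buffer. Final: 200 μM DNA bp, 10 μM drug, 10 mM SDS (1 drug : 20 bp). Exponential decay time constants were resolved.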

[35] = test system: Nucleic Acid; test: Percentage of the sum of the amplitudes evaluated in the kinetic experiment on rates with DNA-ligand ratio.; format: functional; settings: Bos taurus
Outline: as §3

ε (×10^-3) [1]	λmax (nm) [2]	Time constant [8]	k0 [9]	Time constant [10]	k0 [11]	Activity ([13]; Bos taurus)	Time constant [14]	Compound	further results
10.1	399							Nc1c2ccccc2nc2ccccc12	Activity [3]: 50; k0 [4]: 1.4e+06 M⁻¹; k0 [5]: 1.2e+06 M⁻¹; Relative amplitude [6]: 15% and 12%; T1 [7]: 3 ms; T2 [7]: 15 ms
10.4	425	8 ms	2.51e+06 M⁻¹	110 ms	3.71e+07 M⁻¹	77 and 88	40 ms	COc1cc(NS(C)(=O)=O)ccc1Nc1c2ccccc2nc2c(C(=O)NCC(O)CO)cccc12 (configuration not stated)	
11.6	438	2 ms	350000 M⁻¹		1.51e+06 M⁻¹	54 and 79	7 ms	CNC(=O)c1cccc2c(Nc3ccc(NS(C)(=O)=O)cc3OC)c3ccccc3nc12	Relative amplitude [19]: 52% [middle of 4 runs]; Time constant [12]: 11 ms and 29 ms
12.9	442	5 ms	2.45e+07 M⁻¹	110 ms	6.6e+07 M⁻¹	62	24 ms	COc1cc(NS(C)(=O)=O)ccc1Nc1c2ccccc2nc2c(C(=O)NCCN(C)C)cccc12	Activity [20]: 76 and 99; Relative amplitude [21]: 64%; Relative amplitude [22]: 41%; Activity [16]: 97; Time constant [23]: 38 ms; Time constant [24]: 7 ms; Time constant [25]: 16 ms; Time constant [26]: 5 ms; Activity [17]: 72; Activity [27]: 25 and 70; Activity [28]: 97; Time constant [29]: 1640 ms and 3500 ms; Activity [30]: 95; Time constant [31]: 3 ms; Activity [18]: 62 and 60; Activity [32]: 62 and 97; Relative amplitude [33]: 78%
12.1	434		290000 M⁻¹		260000 M⁻¹	48		COc1cc(NS(C)(=O)=O)ccc1Nc1c2ccccc2nc2ccccc12	Time constant [34]: 2 ms and 6 ms
9.4	407							CN(C)CCNC(=O)c1cccc2c(N)c3ccccc3nc12	k0 [4]: 5e+07 M⁻¹; T1 [8]: 4 ms; k0 [5]: 2.24e+07 M⁻¹; T1 [7]: 6 ms; T2 [7]: 28 ms; T3 [7]: 86 ms; T4 [7]: 428 ms; T2 [14]: 19 ms

Continued, compound first:

Compound	ε (×10^-3) [1]	λmax (nm) [2]	Time constant [8]	k0 [9]	Time constant [10]	k0 [11]	Activity ([13]; Bos taurus)	Time constant [14]	further results
COc1cc(NS(C)(=O)=O)ccc1Nc1c2ccccc2nc2c(C(=O)NCCO)cccc12	10.4	441	4 ms	890000 M⁻¹	100 ms	2.4e+06 M⁻¹	90 and 80	31 ms	Time constant [12]: 81 ms and 208 ms
COc1cc(NS(C)(=O)=O)ccc1Nc1c2ccccc2nc2c(C(=O)NCCCO)cccc12	10.9	439	4 ms	950000 M⁻¹	95 ms	8.12e+06 M⁻¹	85 and 72	32 ms	Relative amplitude [15]: 25% and 35%; Time constant [12]: 58 ms and 157 ms
COc1cc(NS(C)(=O)=O)ccc1Nc1c2ccccc2nc2c(C(=O)NCCNCCO)cccc12	11.6	441	3 ms	2.19e+07 M⁻¹	66 ms	4.9e+07 M⁻¹	69	18 ms	Activity [16]: 100; Activity [17]: 68; Activity [18]: 69 and 60
COc1cc(NS(C)(=O)=O)ccc1Nc1c2ccccc2nc2c(C(=O)NCCCN(C)C)cccc12	11.6	441	3 ms	2.34e+06 M⁻¹	66 ms	3.98e+06 M⁻¹	79 and 92	15 ms	Relative amplitude [19]: 31% and 39% and 55%
COc1cc(NS(C)(=O)=O)ccc1Nc1c2ccccc2nc2c(C(=O)NCC(=O)NCCNCCO)cccc12	12.3	440	5 ms	2.82e+07 M⁻¹	93 ms	6.61e+07 M⁻¹		25 ms	Activity [16]: 100; Activity [17]: 66 and 65; Activity [18]: 74; Relative amplitude [35]: 33% (2×) and 48% and 37%; Activity [13]: 66
